Calls of active or inactive are those of the source. No cut-off for these calls is given here.
Assays:
[1] = biological target: T1, Integrin alpha-V/beta-3 (Homo sapiens, UniProt P05106+P06756); assay: Agonist activity at alphaVbeta3 in human SK-MEL-24 cells assessed as increase in cell adhesion to fibronectin pre-incubated for 30 mins before fibronectin and further incubated for 1 hr by nitrophenyl-N-acetyl-beta-D-glucosaminide substrate based chromogenic assay
Summary of the method: (§1)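 Compound or methanol vehicle pre-incubated with cells for 30 min at room temperature. Cells then plated on wells coated overnight at 4 °C with fibronectin 10 µg/mL (SK-MEL-24, K562, HT-29) or fibrinogen 10 µg/mL (MCF7, HEL). Seeding was 50,000 cells/well, or 100000 for HEL. Adhesion ran 1 h at room temperature. Wells washed with 1% BSA/PBS. Adherent cells read by hexosaminidase substrate, absorbance 405 nm. Quadruplicate, at least three repeats.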

[2] = biological target: Integrin alpha-V/beta-6 (Homo sapiens, UniProt P06756+P18564); assay: Antagonist activity at alphaVbeta6 in human HT-29 cells assessed as reduction in cell adhesion to fibronectin pre-incubated for 30 mins before fibronectin and further incubated for 1 hr by nitrophenyl-N-acetyl-beta-D-glucosaminide substrate based chromogenic assay
Summary of the method: as §1, with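 “BSA/PBS.” for “BSA/PBS. Adherent cells read by hexosaminidase substrate, absorbance 405 nm.”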

[3] = biological target: T2, Integrin alpha-4/beta-1 (Homo sapiens, UniProt P05556+P13612); assay: Agonist activity at alpha4beta1 in human Jurkat E6.1 cells assessed as increase in cell adhesion to VCAM1 pre-incubated for 30 mins before VCAM1 and further incubated for 30 mins by […]; assay type: cell-based
T2 sequence (P05556 whole entry): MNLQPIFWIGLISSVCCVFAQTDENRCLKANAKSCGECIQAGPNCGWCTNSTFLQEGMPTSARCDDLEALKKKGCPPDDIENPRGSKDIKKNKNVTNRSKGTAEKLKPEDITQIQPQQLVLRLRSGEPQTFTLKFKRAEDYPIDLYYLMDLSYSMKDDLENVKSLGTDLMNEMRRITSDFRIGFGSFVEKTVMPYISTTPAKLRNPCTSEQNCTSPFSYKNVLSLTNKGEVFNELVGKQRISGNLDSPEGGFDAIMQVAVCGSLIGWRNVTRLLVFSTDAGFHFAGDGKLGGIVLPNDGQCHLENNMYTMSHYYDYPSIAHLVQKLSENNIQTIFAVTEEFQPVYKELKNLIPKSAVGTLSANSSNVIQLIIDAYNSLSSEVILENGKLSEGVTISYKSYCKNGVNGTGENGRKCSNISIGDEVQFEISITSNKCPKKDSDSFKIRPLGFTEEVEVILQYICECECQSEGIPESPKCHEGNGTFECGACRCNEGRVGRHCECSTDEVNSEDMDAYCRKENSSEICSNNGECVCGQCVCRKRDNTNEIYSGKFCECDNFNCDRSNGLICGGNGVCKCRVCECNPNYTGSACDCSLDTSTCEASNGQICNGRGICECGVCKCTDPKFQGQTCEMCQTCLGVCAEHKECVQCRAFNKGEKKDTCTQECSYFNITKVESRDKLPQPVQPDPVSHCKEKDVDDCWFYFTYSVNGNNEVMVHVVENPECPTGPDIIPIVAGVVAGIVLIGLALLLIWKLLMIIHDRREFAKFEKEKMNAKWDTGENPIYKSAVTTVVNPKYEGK
T2 sequence (P13612 whole entry): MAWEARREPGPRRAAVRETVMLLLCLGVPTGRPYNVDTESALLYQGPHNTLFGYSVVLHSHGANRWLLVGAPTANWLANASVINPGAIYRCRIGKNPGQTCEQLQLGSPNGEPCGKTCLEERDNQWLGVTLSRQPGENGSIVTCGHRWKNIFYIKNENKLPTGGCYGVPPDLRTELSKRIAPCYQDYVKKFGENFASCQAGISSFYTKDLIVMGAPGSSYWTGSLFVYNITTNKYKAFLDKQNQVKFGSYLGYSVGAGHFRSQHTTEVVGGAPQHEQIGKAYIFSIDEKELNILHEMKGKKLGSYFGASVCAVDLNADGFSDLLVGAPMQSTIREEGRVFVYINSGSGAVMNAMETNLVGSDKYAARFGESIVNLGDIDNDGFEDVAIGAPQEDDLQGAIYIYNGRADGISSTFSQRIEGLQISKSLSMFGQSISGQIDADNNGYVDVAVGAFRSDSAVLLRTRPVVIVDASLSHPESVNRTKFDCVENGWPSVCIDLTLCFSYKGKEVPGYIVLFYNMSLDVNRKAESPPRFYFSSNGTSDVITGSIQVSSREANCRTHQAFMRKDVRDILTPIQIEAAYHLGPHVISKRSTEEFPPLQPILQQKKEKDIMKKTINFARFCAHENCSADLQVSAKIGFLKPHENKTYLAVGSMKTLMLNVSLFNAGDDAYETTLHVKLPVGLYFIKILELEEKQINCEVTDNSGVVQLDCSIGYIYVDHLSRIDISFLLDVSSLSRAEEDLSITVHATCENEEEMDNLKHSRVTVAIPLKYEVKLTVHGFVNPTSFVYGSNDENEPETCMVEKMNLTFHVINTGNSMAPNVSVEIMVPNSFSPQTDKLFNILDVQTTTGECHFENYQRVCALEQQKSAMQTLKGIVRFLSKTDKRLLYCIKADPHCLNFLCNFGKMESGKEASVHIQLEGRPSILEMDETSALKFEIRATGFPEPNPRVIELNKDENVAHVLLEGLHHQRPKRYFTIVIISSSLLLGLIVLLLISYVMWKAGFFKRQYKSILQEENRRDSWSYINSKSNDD
Summary of the method: (§2)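 Jurkat E6.1 cells labelled with CellTracker green CMFDA (12.5 µM, 30 min, 37 °C), washed, then pre-incubated 30 min at 37 °C with compound or methanol. Plated at 500,000/well on VCAM-1 (α4β1) or ICAM-1 (αLβ2) coated wells (5 µg/mL) for 30 min at 37 °C. Cells lysed in 0.5% Triton X-100; fluorescence read Ex485/Em535. Quadruplicate, at least three repeats.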

[4] = biological target: T3, Integrin alpha-L/beta-2 (LFA-1) (Homo sapiens, UniProt P05107+P20701); assay: Agonist activity at alphaLbeta2 in human Jurkat E6.1 cells assessed as increase in cell adhesion to ICAM1 pre-incubated for 30 mins before ICAM1 and further incubated for 30 mins by […]; assay type: cell-based; summary of the method: as §2
T3 sequence (P20701 whole entry): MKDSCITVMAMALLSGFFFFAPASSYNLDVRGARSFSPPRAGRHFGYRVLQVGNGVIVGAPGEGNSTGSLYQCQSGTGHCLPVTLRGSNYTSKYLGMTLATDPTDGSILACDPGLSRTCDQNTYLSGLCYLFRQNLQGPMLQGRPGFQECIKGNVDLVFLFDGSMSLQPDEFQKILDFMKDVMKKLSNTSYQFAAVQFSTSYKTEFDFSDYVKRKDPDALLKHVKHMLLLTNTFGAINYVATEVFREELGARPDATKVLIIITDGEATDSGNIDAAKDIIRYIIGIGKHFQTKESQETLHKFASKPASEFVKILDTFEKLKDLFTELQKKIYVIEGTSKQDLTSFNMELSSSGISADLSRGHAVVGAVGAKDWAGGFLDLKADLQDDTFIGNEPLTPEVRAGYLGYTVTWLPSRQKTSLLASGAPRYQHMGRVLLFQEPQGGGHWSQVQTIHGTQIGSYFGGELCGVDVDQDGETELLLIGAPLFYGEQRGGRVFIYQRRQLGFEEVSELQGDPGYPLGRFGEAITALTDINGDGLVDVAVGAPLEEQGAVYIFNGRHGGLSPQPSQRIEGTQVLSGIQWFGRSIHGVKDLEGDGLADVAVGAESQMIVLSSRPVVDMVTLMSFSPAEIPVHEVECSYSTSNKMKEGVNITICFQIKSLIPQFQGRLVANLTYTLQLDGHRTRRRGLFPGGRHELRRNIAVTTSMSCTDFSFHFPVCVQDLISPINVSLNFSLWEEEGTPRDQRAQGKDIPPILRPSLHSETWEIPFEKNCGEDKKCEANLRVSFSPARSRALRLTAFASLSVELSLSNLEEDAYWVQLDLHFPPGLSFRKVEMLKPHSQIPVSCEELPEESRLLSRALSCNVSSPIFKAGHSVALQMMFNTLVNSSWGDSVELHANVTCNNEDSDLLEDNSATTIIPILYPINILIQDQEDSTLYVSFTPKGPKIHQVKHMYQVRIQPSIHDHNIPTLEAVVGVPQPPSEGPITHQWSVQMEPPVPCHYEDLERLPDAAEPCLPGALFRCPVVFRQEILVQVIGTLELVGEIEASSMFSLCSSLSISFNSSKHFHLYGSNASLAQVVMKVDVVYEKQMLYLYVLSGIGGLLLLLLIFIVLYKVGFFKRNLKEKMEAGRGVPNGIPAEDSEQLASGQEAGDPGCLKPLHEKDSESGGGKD
T3 sequence (P05107 whole entry): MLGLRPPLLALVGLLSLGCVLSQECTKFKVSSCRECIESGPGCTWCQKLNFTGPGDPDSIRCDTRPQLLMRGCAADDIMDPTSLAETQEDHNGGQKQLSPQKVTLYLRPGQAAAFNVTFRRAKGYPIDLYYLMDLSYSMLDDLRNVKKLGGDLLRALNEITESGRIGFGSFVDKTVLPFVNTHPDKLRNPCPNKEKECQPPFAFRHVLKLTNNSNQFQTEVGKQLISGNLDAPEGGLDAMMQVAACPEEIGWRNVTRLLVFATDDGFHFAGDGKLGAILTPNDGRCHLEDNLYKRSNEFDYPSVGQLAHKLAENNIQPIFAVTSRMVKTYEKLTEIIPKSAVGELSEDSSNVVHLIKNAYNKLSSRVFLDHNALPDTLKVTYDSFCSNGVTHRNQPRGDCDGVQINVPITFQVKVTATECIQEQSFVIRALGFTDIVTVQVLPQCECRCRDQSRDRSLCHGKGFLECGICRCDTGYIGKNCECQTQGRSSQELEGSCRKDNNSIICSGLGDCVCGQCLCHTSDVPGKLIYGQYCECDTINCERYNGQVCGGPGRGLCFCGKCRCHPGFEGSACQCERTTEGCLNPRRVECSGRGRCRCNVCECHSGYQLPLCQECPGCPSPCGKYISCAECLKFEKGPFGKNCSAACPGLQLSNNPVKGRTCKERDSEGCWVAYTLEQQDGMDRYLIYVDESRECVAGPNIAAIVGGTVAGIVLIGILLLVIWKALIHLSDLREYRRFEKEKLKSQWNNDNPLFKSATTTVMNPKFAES

[5] = biological target: T3, Integrin alpha-L/beta-2 (LFA-1); assay: Antagonist activity at alphaLbeta2 in human Jurkat E6.1 cells assessed as reduction in cell adhesion to ICAM1 pre-incubated for 30 mins before ICAM1 and further incubated for 30 mins by […]; assay type: cell-based; summary of the method: as §2
[6] = biological target: Integrin alpha-V/beta-5 (Homo sapiens, UniProt P06756+P18084); assay: Inhibition of fibrinogen binding to alphaVbeta5 isolated form human mCf7 cells incubated for 1 hr by […] competitive solid-phase binding assay
[7] = biological target: T2, Integrin alpha-4/beta-1; assay: Inhibition of fibronectin binding to […] isolated from human Jurkat E6.1 cells incubated for 1 hr by scintillation-proximity assay based competitive solid-phase binding assay; assay type: tissue-based
[8] = biological target: T2, Integrin alpha-4/beta-1; assay: Agonist activity at alpha4beta1 in human Jurkat E6.1 cells assessed as increase in cell adhesion to VCAM1 at 10 ug/ml pre-incubated for 30 mins and further incubated for 30 mins in presence of neutralizing antibody against the alpha4 integrin subunit by nitrophenyl-N-acetyl-beta-D-glucosaminide substrate based chromogenic assay; details: dose 10.0 µg/ml, time 60.0 min
Summary of the method: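 Agonist-coated wells (10 µg/mL in methanol). Cells pre-treated 10 min before plating with neutralizing anti-α5, anti-αv or anti-α4 antibody (10 µg/mL), or pre-incubated with c(-RGDfV) (1 µM). K562 plated at 50,000/well and Jurkat E6.1 at 500,000/well. Adhesion quantified as in the standard assay.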

[9] = biological target: Integrin alpha-IIb/beta-3 (Homo sapiens, UniProt P05106+P08514); assay: Inhibition of fibrinogen binding to alpha2bbeta3 isolated from human HEL cells incubated for 1 hr by […] competitive solid-phase binding assay
[10] = biological target: Integrin alpha-5/beta-1 (Homo sapiens, UniProt P05556+P08648); assay: Agonist activity at alpha5beta1 in human K562 cells assessed as increase in cell adhesion to fibronectin at 10 ug/ml […] and further incubated for 1 hr in presence of neutralizing antibody against the alpha5 integrin subunit by nitrophenyl-N-acetyl-beta-D-glucosaminide substrate based chromogenic assay; details: dose 10.0 µg/ml, time 90.0 min
[11] = biological target: T1, Integrin alpha-V/beta-3; assay: Agonist activity at human alphaVbeta3 expressed in HEK293 cells assessed as reduction in fibronectin-induced ERK1/2 phosphorylation at 1 to 100 nM by Western blot analysis; assay type: cell-based; details: filed as agonist, dose 1-100 nM
[12] = biological target: Integrin alpha-L/beta-2 (LFA-1) (Homo sapiens) (UniProt P20701+P05107); assay: Antagonist activity at alphaLbeta2 in human Jurkat E6.1 cells assessed as reduction in ICAM-1-induced ERK1/2 phosphorylation by Western blot analysis; assay type: cell-based; details: filed as antagonist
[13] = biological target: Integrin alpha-L/beta-2 (Homo sapiens); assay: Binding affinity to human alphaLbeta2 incubated for 1 hr by scintillation-proximity assay based competitive solid-phase binding assay

SMILES	EC50 [1] [nM]	IC50 [2] [nM]	EC50 [3] [nM]	EC50 [4] [nM]	IC50 [5] [nM]	IC50 [6] [nM]	IC50 [7] [nM]	Activity [8]	IC50 [9] [nM]	Activity [10]	Activity [11]	Activity [12]	IC50 [13] [nM]
Cc1ccccc1NC(=O)N1C(=O)CC1CC(=O)NCC(=O)O (stereo not given)	> 5000	> 5000	> 5000	> 5000	> 5000	> 1000	> 1000	inactive	–	–	–	–	–
Nc1ccc(CNC(=O)N2C(=O)CC2CC(=O)O)cc1.O=C(O)C(F)(F)F (stereo not given)	–	> 5000	–	–	0.39	> 1000	498	–	> 1000	inactive	Active	Dose-dependent effect	6.7
NCc1ccc(NC(=O)N2C(=O)CC2CC(=O)NCCC(=O)O)cc1.O=C(O)C(F)(F)F (stereo not given)	> 5000	> 5000	> 5000	> 5000	> 5000	> 1000	–	inactive	> 1000	–	–	–	–
